Most compounds without a hit are left out; they make up all but 2.4% or so of the library.
rRNA inh HTS: reduced GFP signal of wild-type E. coli, primary screen, bacterial rRNA inhibitor project, GFP/RFP fluorescence, OD600, single point; E. coli WT GFP vs humanized-ribosome RFP mutants, 24 h; stronger effect = lower value; DMSO median 0, no signal -100; GFP signal change (wild-type ribosome), % (concentration not given with the values); 1.6% of 350,000 active; AID 720706, 2013;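 active means significant combined selectivity score with lowered wild-type GFP, culture density cut under 30%, mutant RFP and density less affected; inactive means any of these conditions unmet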
EWS-Fli inh: EWS/Fli-driven NR0B1 reporter inhibitors, primary screen, A673 cells, NR0B1 luciferase, luminescence, MLPCN library. viability-normalised. inhibition, % at 12.6 µM. 0.67% of 350,000 active;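 active means mean inhibition of at least 50% after viability correction, with every replicate also passing that limit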;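 further: firefly luciferase signal divided by Alamar Blue viability fluorescence both relative to DMSO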
E-sel inducer: E-selectin induction in HUVECs, primary screen, imaging, HUVEC, immunofluorescence imaging, single point; P16581; normalized: neutral wells 0, TNF-alpha wells 100; activation, % at 7.58 µM; 0.37% of 260,000 active; AID 686992, 2013;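 active means mean E-selectin-positive cell signal at least 10% of the positive control, reached in at least 60% of replicates, without over 20% cell loss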
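Assay system: HUVEC, human umbilical vein endothelial cells / Amount: 3,000 HUVEC/well / Controls: TNF-alpha positive control, DMSO neutral control / Compound dosing: single concentration / Medium: EGM-2 over gelatin coat / Evaluation: percent E-selectin-positive cells / Signal: immunofluorescence imaging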
LGR2 inh: inhibitors of bursicon-induced LGR2 CRE-luciferase signal, primary screen, cell-based, HEK293, CRE-luciferase reporter, bursicon stimulation | Drosophila bursicon receptor LGR2 (rickets) | bursicon-stimulated, 4 h | inhibition, % at 9.99 µM | 0.35% of 380,000 active | AID 720647, 2013;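 active means drop in luminescence signal, shown as inhibition above about 50% in the replicate tests, limit read from the data, passing the limit was not always enough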;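 further: agonist challenge used bursicon conditioned medium at about half maximal strength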
Active calls of the source: *; · = no result given.

SMILES	rRNA inh HTS	EWS-Fli inh	E-sel inducer	LGR2 inh
C[C@@H]1CN([C@H](C)CO)C(=O)c2cc(NC(=O)Nc3ccc4c(c3)OCO4)ccc2O[C@@H]1CN(C)C(=O)Nc1ccccc1	2	-8	0	-11
C[C@@H]1CCCCO[C@@H](CN(C)CC2CCCCC2)[C@@H](C)CN([C@@H](C)CO)C(=O)c2cc(NC(=O)Nc3cccc4ccccc34)ccc2O1	-4	77*	1	7
Cc1ccc(S(=O)(=O)Nc2ccc3c(c2)CC(=O)N([C@H](C)CO)C[C@@H](C)[C@@H](CN(C)CC2CC2)O3)cc1	2	2	1	7
O=C(/C=C/c1ccc([N+](=O)[O-])cc1)c1ccccc(=O)c1O	-14*	61*	2	46
Cc1c(C(=O)N2CCN(C)CC2)oc2ccc(Br)cc12	-1	-72	0	-33
COc1ccc(C)c2sc(NC(=O)CCS(=O)(=O)c3ccccc3)nc12	-31*	13	·	-2
CCc1ccc2nc(SCC(=O)N(CC)CC)c(C#N)cc2c1	·	·	·	-6
C=CCn1c(SCC(=O)O)nc2sc(CC)cc2c1=O	3	2	0	24
COc1cccc(C2c3cc4c(cc3OC(N3CCCC3)C2C)OCO4)c1O (stereo unspecified)	-20*	13	0	3
O=[N+]([O-])c1ccc(NC(=S)N2CCc3ccccc32)cc1	-19*	·	0	0
C[C@@H]1CN([C@H](C)CO)S(=O)(=O)c2ccc(-c3ccncc3)cc2O[C@H]1CN(C)Cc1ccc(Oc2ccccc2)cc1	-1	48	131*	6
Cn1nnnc1Sc1ncnc2scc(-c3cccc(F)c3)c12	20	29	0	83*
Cc1ccccc1CNc1ncnc2cc(Cl)ccc12	5	6	51*	10
CCn1c(SCc2ccc(F)cc2)nc2c(c1=O)SCC2	-31*	9	3	11
O=C(C[C@H]1CC[C@@H](NC(=O)c2ccncc2)[C@H](CO)O1)NCCc1ccncc1	3	-5	0	-11
CC(C)=CC(=O)OCc1cc([N+](=O)[O-])cc2c1OCOC2	-16*	-65	·	-47
O=S(=O)(Nc1ccc(Br)cc1)c1cccc2cccnc12	-26*	-8	2	-2
Nc1nc(F)nc2c1ncn2[C@@H]1O[C@H](CO)[C@@H](O)[C@H]1O	·	45	5	75*
CN(C)C(=O)C[C@@H]1CC[C@H](NC(=O)C2CCOCC2)[C@@H](CO)O1	2	4	0	14
O=C(C[C@H]1CC[C@H]2[C@@H](COC[C@H](O)CN2C(=O)c2cccnc2)O1)NCc1ccccc1	1	-3	0	4
C[C@@H]1CCCCO[C@@H](CN(C)C(=O)CCC(F)(F)F)[C@H](C)CN([C@H](C)CO)C(=O)c2cc(NS(=O)(=O)c3ccc(Cl)cc3)ccc2O1	1	·	0	-5
N#Cc1ccc(C(=O)N2CCC3CC2c2cc(N4CCCCC4)ccc23)cc1 (stereo unspecified)	-33*	4	·	3
C[C@@H]1CN([C@H](C)CO)C(=O)c2cccc(NS(=O)(=O)c3cn(C)cn3)c2O[C@H]1CN(C)C(=O)Nc1ccc(F)cc1	1	24	410*	-3
C=CCN1C(=O)[C@@]2(O[C@@H](CCO)[C@H]([Si](C)(C)c3ccc(OC)cc3)[C@H]2C)c2ccccc21	·	19	·	·
CCOc1ccc(N2C(=O)C(=O)/C(=C(/O)c3ccccc3)C2c2ccccc2[N+](=O)[O-])cc1 (stereo unspecified)	-17*	2	·	-24
SMILES	rRNA inh HTS	EWS-Fli inh	E-sel inducer	LGR2 inh
O=C(Nc1nnc(-c2ccccn2)o1)c1cccc(Cl)c1	-54*	21	10	-14
N#CC1=C(N)Oc2cc(N)ccc2C1c1cc(Br)cs1 (stereo unspecified)	7	58*	·	·
Cn1cccc1-c1cc(C(=O)N/N=C/c2cc(Br)ccc2O)[nH]n1	-44	4	1	36
CCN1[C@@H]2c3ccc(C4=CCCCC4)c(=O)n3C[C@H]1[C@H](CO)[C@H]2C(=O)N1CCOCC1	1	3	0	-12
COc1ccc(-c2cnc3c(c2)C(=O)N([C@@H](C)CO)C[C@H](C)[C@@H](CN(C)S(=O)(=O)c2ccc(OC)cc2)O3)cc1	-3	-3	0	12
COc1ccccc1-n1c(C)c(C(C)=O)c2cc(O)ccc21	0	-7	·	-2
O=S(=O)(Nc1ccc(N2CCOCC2)cc1)c1ccc(F)cc1	4	-10	2	11
N#C/C(=C(/O)c1ccc([N+](=O)[O-])o1)c1nc2ccccc2[nH]1	11	9	·	12
CCN(CC)c1ccc(/C=N/N=C(N)N)c(O)c1	14	54*	2	-15

Assay outcomes as filed in PubChem BioAssay.
